Measured values as given in PMC10839871 (Heliyon, 2024).
Like-named read-outs stand apart in the source and are kept apart here. One block for each compound: values may come before it.

Legend:
[1] = ref 27 (Djouahri et al., 2015); cited from earlier work
[2] = target: Porcine pancreatic elastase (Sus scrofa, UniProt P00772); experiment: Anti-elastase activity; assay type: biochemical
In short: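 Porcine pancreatic elastase stock at 3.33 mg/mL in sterile water. Test sample (3–0.046 mg/mL), Tris–HCl buffer (pH 8) and enzyme pre-incubated 15 min. N-succinyl-Ala-Ala-Ala-p-nitroanilide substrate (1.6 mM solution) added, then 20 min at 37 °C. A400 read immediately. Inhibition % from blank-corrected sample versus buffer+enzyme absorbance. EGCG positive control. Run in triplicate, mean ± SD.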

[3] = DPPH free radical scavenging assay
[4] = Ferric reducing antioxidant power
Pseudomonas aeruginosa = experiment: MIC / bacterial growth, broth microdilution; assay type: cell-based; conditions: standard antibiotic
In short: (§1)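 Ampicillin (10 to 0.078125 mg/mL) as reference in Mueller–Hinton broth microdilution. Wells inoculated with fresh overnight suspension adjusted to OD600 0.6; uninoculated and drug-free growth controls included. Incubated 18 h at 37 °C, aerobic, shaking at 150 rpm. Growth checked visually and spectrophotometrically. MIC taken as lowest concentration preventing visible growth. Triplicate.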

Staphylococcus aureus = experiment: MIC / bacterial growth, broth microdilution; assay type: cell-based; conditions: standard antibiotic
In short: as §1

Enterococcus faecalis = experiment: MIC / bacterial growth, broth microdilution; assay type: cell-based; conditions: standard antibiotic
In short: as §1

Sequence of Porcine pancreatic elastase (P00772 27-266): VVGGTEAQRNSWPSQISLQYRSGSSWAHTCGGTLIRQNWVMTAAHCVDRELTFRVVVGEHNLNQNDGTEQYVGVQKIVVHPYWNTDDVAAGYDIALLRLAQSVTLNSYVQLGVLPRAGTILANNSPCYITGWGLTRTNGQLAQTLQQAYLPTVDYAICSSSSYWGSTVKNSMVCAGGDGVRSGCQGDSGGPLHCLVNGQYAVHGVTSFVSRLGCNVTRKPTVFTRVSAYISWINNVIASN

ABTS IC50 (ABTS assay): 21.7 ± 0.29 mg/L
Compound: O=C1O[C@H]([C@@H](O)CO)C(O)=C1O [Ascorbic acid]

Compound: COc1ccc(O)c(C(C)(C)C)c1 [BHA]
DPPH IC50 [1]: 24.73 ± 0.11 mg/L

Compound: Cc1cc(C(C)(C)C)c(O)c(C(C)(C)C)c1 [BHT]
DPPH IC50 [1]: 33.89 ± 0.16 mg/L

Elastase IC50 [2]: 92.00 ± 3.1 mg/L
Compound: O=C(O[C@@H]1Cc2c(O)cc(O)cc2O[C@@H]1c1cc(O)c(O)c(O)c1)c1cc(O)c(O)c(O)c1 [EGCG, epigallocatechin gallate]

DPPH IC50 [3]: 5.36 ± 0.25 mg/L
Compound: O=c1c(O)c(-c2ccc(O)c(O)c2)oc2cc(O)cc(O)c12 [Quercetin]
FRAP [4]: 16.60 ± 0.64 mM of FeSO4/g Extract

Compound: CC1(C)S[C@@H]2[C@H](NC(=O)[C@H](N)c3ccccc3)C(=O)N2[C@H]1C(=O)O [ampicillin]
Concentration that completely inhibited the bacterial growth (Pseudomonas aeruginosa): 0.3125 mg/mL
Concentration that completely inhibited the bacterial growth (Staphylococcus aureus): 0.3125 mg/mL
Concentration that completely inhibited the bacterial growth (Enterococcus faecalis): 0.3125 mg/mL
